In brackets after ≈: the same amount, converted by molar mass.
tested on: Mycobacterium tuberculosis; test: Antitubercular activity against Mycobacterium tuberculosis H37Rv after 28 days by agar dilution method; type: functional; settings: 672 h
Procedure, shortened: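 Tenfold serial dilutions were incorporated into Middlebrook 7H11 agar with OADC. The H37Rv inoculum came from fresh 7H11/OADC slants, set to 1 mg/mL wet weight in 0.05% Tween 80 saline and diluted 10^-2 (about 10^7 cfu/mL). 5 µL was spotted per tube and incubated at 37 °C, read at 28 days. MIC was the lowest concentration giving complete growth inhibition, tested in triplicate.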

Going from Cc1ccc([C@@H]2C(c3ccc(Cl)cc3)=NO[C@]23CN([C@H](C)c2ccccc2)CCC3=O)cc1 to C[C@H](c1ccccc1)N1CCC(=O)[C@]2(C1)ON=C(c1ccc(Cl)cc1)[C@H]2c1ccc(Cl)cc1, the MIC falls from 6.82 µM (≈ 3.13 µg/mL) to 3.25 µM (≈ 1.56 µg/mL) (2.1-fold).

C[C@H](c1ccccc1)N1CCC(=O)[C@]2(C1)ON=C(c1ccc(Cl)cc1)[C@H]2c1cccc2ccccc12 and C[C@H](c1ccccc1)N1CCC(=O)[C@]2(C1)ON=C(c1ccccc1)[C@H]2c1cccc2ccccc12 are within 1.5-fold of each other in MIC: 25.2 µM (≈ 12.5 µg/mL) for the first, 27.1 µM (≈ 12.5 µg/mL) for the second.

Going from C[C@H](c1ccccc1)N1CCC(=O)[C@@]2(C1)ON(c1ccccc1)[C@H](c1ccccc1)[C@@H]2c1ccccc1Cl to C[C@H](c1ccccc1)N1CCC(=O)[C@]2(C1)ON(c1ccccc1)[C@@H](c1ccccc1)[C@H]2c1ccccc1Cl, the MIC rises from 5.98 µM (≈ 3.13 µg/mL) to 23.9 µM (≈ 12.5 µg/mL) (4-fold).

C[C@H](c1ccccc1)N1CCC(=O)[C@@]2(C1)[C@@H](c1ccccc1)ON(c1ccccc1)[C@@H]2c1ccccc1 and Cc1ccc([C@H]2N(c3ccccc3)O[C@H](c3ccccc3)[C@@]23CN([C@H](C)c2ccccc2)CCC3=O)cc1 are within 1.5-fold of each other in MIC: 25.6 µM (≈ 12.5 µg/mL) for the first, 24.9 µM (≈ 12.5 µg/mL) for the second.

First: C[C@H](c1ccccc1)N1CCC(=O)[C@]2(C1)ON(c1ccccc1)[C@@H](c1ccccc1)[C@H]2c1cccs1
Second: Cc1ccc([C@H]2[C@@H](c3cccs3)[C@@]3(CN([C@H](C)c4ccccc4)CCC3=O)ON2c2ccccc2)cc1
The MIC of the first is 3.9-fold lower: 6.33 µM (≈ 3.13 µg/mL) for the first, 24.6 µM (≈ 12.5 µg/mL) for the second.

C[C@H](c1ccccc1)N1CCC(=O)[C@@]2(C1)ON=C(c1ccc(Cl)cc1)[C@H]2c1ccccc1 and C[C@H](c1ccccc1)N1CCC(=O)[C@]2(C1)ON=C(c1ccccc1)[C@H]2c1ccc(Cl)cc1 are the same in MIC: 14.1 µM (≈ 6.25 µg/mL) for the first, 14.1 µM (≈ 6.25 µg/mL) for the second.

First: Cc1ccc([C@H]2[C@@H](c3ccc(Cl)cc3)[C@@]3(CN([C@H](C)c4ccccc4)CCC3=O)ON2c2ccccc2)cc1
Second: Cc1ccc([C@@H]2[C@H](c3ccc(Cl)cc3)[C@]3(CN([C@H](C)c4ccccc4)CCC3=O)ON2c2ccccc2)cc1
The MIC of the first is 2-fold lower: 11.6 µM (≈ 6.25 µg/mL) for the first, 23.3 µM (≈ 12.5 µg/mL) for the second.

Compared with Cc1ccc([C@@H]2[C@H](c3ccccc3)N(c3ccccc3)O[C@]23CN([C@H](C)c2ccccc2)CCC3=O)cc1, Cc1ccc([C@H]2[C@@H](c3ccccc3)N(c3ccccc3)O[C@@]23CN([C@H](C)c2ccccc2)CCC3=O)cc1 is 2-fold higher in MIC: 12.4 µM (≈ 6.25 µg/mL) for the first, 24.9 µM (≈ 12.5 µg/mL) for the second.

C[C@H](c1ccccc1)N1CCC(=O)[C@]2(C1)ON(c1ccccc1)[C@@H](c1ccccc1)[C@H]2c1ccccc1 and C[C@H](c1ccccc1)N1CCC(=O)[C@@]2(C1)ON(c1ccccc1)[C@H](c1ccccc1)[C@@H]2c1ccccc1 are the same in MIC: 25.6 µM (≈ 12.5 µg/mL) for the first, 25.6 µM (≈ 12.5 µg/mL) for the second.

Compared with C[C@H](c1ccccc1)N1CCC(=O)[C@]2(C1)ON=C(c1ccccc1)[C@H]2c1ccccc1Cl, C[C@H](c1ccccc1)N1CCC(=O)[C@]2(C1)ON=C(c1ccccc1)[C@H]2c1ccccc1 is 8.7-fold higher in MIC: 7.03 µM (≈ 3.13 µg/mL) for the first, 60.9 µM (≈ 25 µg/mL) for the second.

Compared with Cc1ccc([C@@H]2C(c3ccccc3)=NO[C@]23CN([C@H](C)c2ccccc2)CCC3=O)cc1, C[C@H](c1ccccc1)N1CCC(=O)[C@]2(C1)ON=C(c1ccc(Cl)cc1)[C@H]2c1ccccc1Cl is 4.5-fold lower in MIC: 14.7 µM (≈ 6.25 µg/mL) for the first, 3.25 µM (≈ 1.56 µg/mL) for the second.

First: Cc1ccc([C@@H]2[C@H](c3ccc(C)cc3)[C@]3(CN([C@H](C)c4ccccc4)CCC3=O)ON2c2ccccc2)cc1
Second: Cc1ccc([C@@H]2[C@H](c3ccc(C)cc3)N(c3ccccc3)O[C@]23CN([C@H](C)c2ccccc2)CCC3=O)cc1
The MIC of the first is 2-fold lower: 3.02 µM (≈ 1.56 µg/mL) for the first, 6.06 µM (≈ 3.13 µg/mL) for the second.

Cc1ccc([C@H]2[C@@H](c3ccccc3Cl)[C@@]3(CN([C@H](C)c4ccccc4)CCC3=O)ON2c2ccccc2)cc1 and Cc1ccc([C@@H]2[C@H](c3ccccc3Cl)[C@]3(CN([C@H](C)c4ccccc4)CCC3=O)ON2c2ccccc2)cc1 are the same in MIC: 11.6 µM (≈ 6.25 µg/mL) for the first, 11.6 µM (≈ 6.25 µg/mL) for the second.

Cc1ccc([C@@H]2[C@H](c3ccccc3)[C@]3(CN([C@H](C)c4ccccc4)CCC3=O)ON2c2ccccc2)cc1 and Cc1ccc([C@H]2[C@@H](c3ccccc3)[C@@]3(CN([C@H](C)c4ccccc4)CCC3=O)ON2c2ccccc2)cc1 are the same in MIC: 49.7 µM (≈ 25 µg/mL) for the first, 49.7 µM (≈ 25 µg/mL) for the second.

Compared with CC[C@@H](CO)NCCN[C@@H](CC)CO [ETHAMBUTOL], NNC(=O)c1ccncc1 [ISONIAZID] is 21-fold lower in MIC: 7.64 µM (≈ 1.56 µg/mL) for the first, 0.36 µM (≈ 0.0494 µg/mL) for the second.

Work on CO[C@H]1/C=C/O[C@@]2(C)Oc3c(C)c(O)c4c(O)c(c(/C=N/N5CCN(C)CC5)c(O)c4c3C2=O)NC(=O)/C(C)=C\C=C\[C@H](C)[C@H](O)[C@@H](C)[C@@H](O)[C@@H](C)[C@H](OC(C)=O)[C@@H]1C [RIFAMPIN] yielded an MIC of 0.12 µM (≈ 0.0988 µg/mL).

tested on: Mycobacterium tuberculosis; test: Ratio of MIC for drug to MIC for ethambutol against Mycobacterium tuberculosis H37Rv after 28 days by agar dilution method; type: functional; settings: not given

Cc1ccc([C@@H]2[C@H](c3ccc(C)cc3)[C@]3(CN([C@H](C)c4ccccc4)CCC3=O)ON2c2ccccc2)cc1 was tested, and the Ratio was 2.5.

— ChEMBL document CHEMBL1154648, “1,3-Dipolar cycloaddition of C-aryl-N-phenylnitrones to (R)-1-(1-phenylethyl)-3-[(E)-arylmethylidene]tetrahydro-4(1H)-pyridinones: synthesis and antimycobacterial evaluation of enantiomerically pure spiroisoxazolidines” (2010)
